Reference: ChEMBL document CHEMBL3588766 (Bioorg Med Chem, 2015)
Values after ≈ are worked out from the molar mass of the structure shown. Active and inactive are the calls of the source. The rule behind the calls is not given here.

Experiments:
[1] = molecular target: T1, Bile acid receptor (Homo sapiens, UniProt Q96RI1); assay: Agonist activity at human full length FXR expressed in HeLa cells cotransfected with pSG5-human RXR after 24 hrs by Dual-Glo luciferase reporter gene assay; type: cell-based
T1 sequence (Q96RI1 whole entry): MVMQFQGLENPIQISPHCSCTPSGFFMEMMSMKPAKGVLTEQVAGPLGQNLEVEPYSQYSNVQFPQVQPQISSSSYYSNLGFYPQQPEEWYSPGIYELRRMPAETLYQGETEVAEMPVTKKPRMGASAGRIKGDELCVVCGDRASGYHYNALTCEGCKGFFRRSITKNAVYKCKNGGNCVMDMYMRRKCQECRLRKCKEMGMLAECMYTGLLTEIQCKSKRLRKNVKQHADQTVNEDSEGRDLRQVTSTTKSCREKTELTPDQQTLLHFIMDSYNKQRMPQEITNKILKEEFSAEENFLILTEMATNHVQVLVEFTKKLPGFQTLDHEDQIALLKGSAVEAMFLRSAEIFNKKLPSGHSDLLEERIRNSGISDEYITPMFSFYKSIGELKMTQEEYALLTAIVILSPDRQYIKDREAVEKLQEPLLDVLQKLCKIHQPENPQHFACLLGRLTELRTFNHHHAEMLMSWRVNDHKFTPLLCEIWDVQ

[2] = molecular target: T2, Bile acid receptor (Homo sapiens) (UniProt Q96RI1); assay: Antagonist activity at human full length FXR expressed in HeLa cells cotransfected with pSG5-human RXR at 30 uM after 24 hrs by Dual-Glo luciferase reporter gene assay; type: cell-based
T2 sequence (whole entry): T1 sequence (Q96RI1 whole entry)

[3] = molecular target: T2, Bile acid receptor (Homo sapiens); assay: Agonist activity at human full length FXR expressed in HeLa cells cotransfected with pSG5-human RXR at 30 uM after 24 hrs by Dual-Glo luciferase reporter gene assay; type: cell-based
Outline: (§1)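 HeLa cells, seeded 8,000/well 24 h ahead, calcium phosphate transfected with pcDNA3-hFXR (CMV), pSG5-hRXR, BSEP-promoter firefly luciferase and pRL-SV40 renilla control. Medium at 0.5% charcoal-stripped FCS; compound in 0.1% DMSO for 24 h. Dual-Glo firefly/renilla ratio, expressed relative to 3 µM GW4064. Triplicate wells, ≥3 independent runs.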

[4] = molecular target: T1, Bile acid receptor; assay: Antagonist activity at human full length FXR expressed in HeLa cells cotransfected with pSG5-human RXR after 24 hrs by Dual-Glo luciferase reporter gene assay; type: cell-based
[5] = molecular target: T2, Bile acid receptor (Homo sapiens); assay: Partial agonist activity at FXR in human HepG2 cells assessed as induction of BSEP gene expression at 0.1 uM after 24 hrs by qRT-PCR analysis (reference value: 100%); type: cell-based
Outline: (§2)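 HepG2 (BSEP, SHP, OSTα) or HT-29 (IBABP) cells seeded at 2*10⁶/well, moved to MEM with 1% charcoal-stripped FCS for 24 h, then treated 24 h with 0.1 µM compound in 0.1% DMSO; CDCA 50 µM as reference. Total RNA extracted; qRT-PCR in duplicate, ≥4 independent experiments, comparative ΔΔCt quantification.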

[6] = Metabolic stability in Sprague-Dawley rat liver microsomes assessed as compound remaining at 10 uM after 60 mins by HPLC analysis; type: ADME; details: read-out: Stability
Outline: (§3)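 Compound at 10 µM final, preincubated 5 min at 37 °C in 0.1 M phosphate buffer pH 7.4 with NADPH-regenerating system, then Sprague–Dawley rat liver microsomes added. Stopped with ice-cold methanol at 0, 15, 30, 60 min. Remaining parent quantified by phenyl-column HPLC (UV 330/254 nm) against an external calibration. Controls run without NADPH and with heat-inactivated microsomes.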

[7] = Cytotoxicity against human HepG2 cells assessed as cell proliferation at 10 uM after 48 hrs by WST-1 assay (Rvb =100%); type: cell-based; details: read-out: Activity
Outline: (§4)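 HepG2 seeded at 3*10⁴ cells/well in 10% FCS DMEM; after 24 h switched to 1% charcoal-stripped FCS and exposed to compound for 48 h. Revlotron 100 µM as positive control; Zileuton 100 µM and DMEM/1% DMSO as negative controls. WST reagent for 45 min, absorbance 450/620 nm, untreated set to 100%. Triplicates, ≥4 repeats.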

[8] = system: HepG2; assay: Cytotoxicity against human HepG2 cells at 10 uM after 48 hrs by LDH assay (reference value: 0%); type: cell-based; details: hepg2, 48 h
Outline: (§5)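 HepG2 at 3*10⁴ cells/well, moved to 1% charcoal-stripped FCS medium after 24 h, then compound for 48 h. Triton X-100 (2%) added 2 h before reading as 100% lysis control; untreated = 0%. Supernatant mixed with LDH substrate for 20 min, absorbance 490 nm against 690 nm reference. Triplicates, ≥4 independent repeats.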

[9] = Metabolic stability in Sprague-Dawley rat liver microsomes assessed as compound remaining at 10 uM by HPLC analysis; type: ADME; details: read-out: Stability; outline: as §3
[10] = system: HepG2; assay: Cytotoxicity against human HepG2 cells at 5 uM after 48 hrs by LDH assay (reference value: 0%); type: cell-based; details: hepg2, 48 h; outline: as §5
[11] = molecular target: T2, Bile acid receptor (Homo sapiens); assay: Partial agonist activity at FXR in human HT-29 cells assessed as induction of IBABP gene expression at 0.1 uM after 24 hrs by qRT-PCR analysis (reference value: 100%); type: cell-based; outline: as §2
[12] = Cytotoxicity against human HepG2 cells assessed as cell proliferation at 50 uM after 48 hrs by WST-1 assay (Rvb =100%); type: cell-based; details: read-out: Activity; outline: as §4
[13] = Metabolic stability in Sprague-Dawley rat liver microsomes assessed as compound remaining at 10 uM after 15 mins by HPLC analysis; type: ADME; details: read-out: Stability; outline: as §3
[14] = Solubility of the compound in 1% aqueous DMSO solution by HPLC analysis; type: physicochemical
[15] = Metabolic stability in Sprague-Dawley rat liver microsomes assessed as compound remaining at 10 uM after 30 mins by HPLC analysis; type: ADME; details: read-out: Stability; outline: as §3
[16] = molecular target: T2, Bile acid receptor (Homo sapiens); assay: Partial agonist activity at FXR in human HepG2 cells assessed as induction of OST-alpha gene expression at 0.1 uM after 24 hrs by qRT-PCR analysis (reference value: 100%); type: cell-based; outline: as §2
[17] = Cytotoxicity against human HepG2 cells assessed as cell proliferation at 5 uM after 48 hrs by WST-1 assay (Rvb =100%); type: cell-based; details: read-out: Activity; outline: as §4
[18] = system: HepG2; assay: Cytotoxicity against human HepG2 cells at 50 uM after 48 hrs by LDH assay (reference value: 0%); type: cell-based; details: hepg2, 48 h; outline: as §5
[19] = molecular target: T2, Bile acid receptor (Homo sapiens); assay: Partial agonist activity at FXR in human HepG2 cells assessed as induction of SHP gene expression at 0.1 uM after 24 hrs by qRT-PCR analysis (reference value: 100%); type: cell-based; outline: as §2
[20] = Solubility of the compound in 1% aqueous DMSO solution measured after 4 hrs by HPLC analysis; type: physicochemical
[21] = molecular target: T2, Bile acid receptor (Homo sapiens); assay: Agonist activity at human full length FXR expressed in HeLa cells cotransfected with pSG5-human RXR at 10 uM after 24 hrs by Dual-Glo luciferase reporter gene assay; type: cell-based; outline: as §1
[22] = molecular target: T2, Bile acid receptor (Homo sapiens); assay: Antagonist activity at human full length FXR expressed in HeLa cells cotransfected with pSG5-human RXR at 10 uM after 24 hrs by Dual-Glo luciferase reporter gene assay; type: cell-based
[23] = molecular target: T2, Bile acid receptor (Homo sapiens); assay: Agonist activity at human full length FXR expressed in HeLa cells cotransfected with pSG5-human RXR at 50 uM after 24 hrs by Dual-Glo luciferase reporter gene assay; type: cell-based; outline: as §1

## Brc1ccc(-c2nc(-c3ccccc3)no2)cc1
[1]
  EC50: 350 nM

## COc1ccc(-c2sc(-c3ccc(C)cc3)nc2O)cc1
[2]
  inhibition: inactive
[3]
  Activity: inactive

## COc1ccc(-c2nc(-c3ccccc3)no2)cc1
[4]
  IC50: 16400 nM

## Cc1ccccc1-c1noc(-c2cccc(C(=O)O)c2)n1
[5]
  Activity: 395%
[6]
  remaining at 1 h, 10 µM: 53.9%
[7]
  viability at 48 h, 10 µM: 87%
[8]
  Activity: 0%
[9]
  remaining at 10 µM: 99.4%
[10]
  Activity: 0%
[11]
  Activity: 295%
[12]
  viability at 48 h, 50 µM: 86%
[13]
  remaining at 0.25 h, 10 µM: 84.6%
[1]
  EC50: 7.2 nM
[14]
  solubility: 33 µg/mL (≈ 118 µM)
[15]
  remaining at 0.5 h, 10 µM: 71.3%
[16]
  Activity: 339%
[17]
  viability at 48 h, 5 µM: 109%
[18]
  Activity: 15%
[19]
  Activity: 515%

## Cc1ccc(-c2noc(-c3ccc(Cl)cc3)n2)cc1
[1]
  EC50: 410 nM

## c1ccc(-c2noc(-c3ccccc3)n2)cc1
[1]
  EC50: 530 nM

## CCN(CC)c1ccc2cc(-c3nc(-c4ccccc4)no3)c(=O)oc2c1
[20]
  solubility at 4 h: 9.98 µg/mL (≈ 27.6 µM)
[1]
  EC50: 460 nM
[14]
  solubility: 10.1 µg/mL (≈ 27.9 µM)

## COc1ccc(-c2nc(-c3ccccc3C)no2)cc1
[1]
  EC50: 120 nM

## Oc1ccc(-c2nc(-c3ccccc3)no2)cc1
[21]
  Activity: inactive
[22]
  inhibition: inactive

## Cc1ccccc1-c1noc(-c2ccc(C(=O)O)cc2)n1
[1]
  EC50: 220 nM

## CC(C)c1nc(-c2ccccc2)no1
[23]
  Activity: 12.3%

## COc1ccc(-c2nc(-c3cccc(C(F)(F)F)c3)no2)cc1
[1]
  EC50: 2900 nM
